Published values pooled from the literature.
Lines come from different studies, so protocols differ.
Target: High affinity nerve growth factor receptor (NTRK1, Homo sapiens, UniProt P04629)

For CNC(=O)Nc1ccc2c(c1)CC[C@@]21OC(=O)N(CC(=O)N(Cc2ccc(F)cc2)[C@@H](C)C(F)(F)F)C1=O, the remaining binding was 81% (cell-free assay; competition with immobilised ligand; 1 µM).
Cc1cc(NC(=O)c2cccc3cc(-c4cccc5[nH]nc(N)c45)ccc23)ccc1F gave an activity vs control of 121% (enzyme activity; inhibitor; 0.1 µM).
Nc1ncnc2occ(-c3ccc(NC(=O)Nc4cc(C(F)(F)F)ccc4F)cc3)c12 has a remaining signal of 0% (cell-free assay; 20 µM).
The inhibition of O=C(Nc1ccc(F)cc1)Nc1cccc(C(=O)Nc2ccc3[nH]ncc3c2)c1 is reported as 63.2% (enzyme activity; inhibitor; FRET; 1 µM).
The activity vs control of COc1cc(/C=C/C(=O)CC(=O)/C=C/c2ccc(O)c(OC)c2)ccc1O is reported as 93% (enzyme activity; inhibitor; 1 µM).
For CN(C)C(=O)Cn1cc(-c2nc(C3(c4ccc(-c5cnc(N)nc5)cc4)CC3)no2)cn1, the remaining binding was 100% (cell-free assay; competition with immobilised ligand; 1 µM).
CC(C)(O)[C@H]1CC[C@H](Nc2ccc3ncc(-c4cccc(C(F)(F)F)c4)n3n2)CC1 gave a remaining activity of 21.9% (enzyme activity; inhibitor; 1 µM).
For Cc1ccc(NC(=O)c2ccc(CN3CCN(C)CC3)cc2)cc1Nc1nc(-c2cccnc2)cs1, the remaining signal was 97.1% (cell-free assay; 0.5 µM).
The remaining activity of CCN(CC)CCNC(=O)c1c(C)[nH]c(/C=C2\C(=O)Nc3ccc(F)cc32)c1C is reported as 19% (enzyme activity; inhibitor; 0.1 µM).
For CCCOc1ccc(OC)c(F)c1C(=O)c1ccc(C(=O)N[C@@H]2CNC[C@H]2NC(=O)c2ccc3[nH]ncc3c2)cc1, the remaining activity was 46% (enzyme activity; inhibitor; 10 µM).
O=C1NC(=O)c2cc(Nc3ccc(F)cc3)c(Nc3ccc(F)cc3)cc21 gave a remaining signal of 93.6% (cell-free assay; 0.5 µM).
O=C(Nc1cnn(-c2csc(C(=O)NC3COC3)c2)c1)Nc1c(F)cccc1Cl has a remaining activity of 87.8% (enzyme activity; inhibitor; 5 µM).
The remaining activity of Oc1cccc(-c2nc(N3CCOCC3)c3oc4ncccc4c3n2)c1 is reported as 93% (enzyme activity; inhibitor; 10 µM).
The remaining binding of CNC(=O)c1ccc(Nc2ncc(C(F)(F)F)c(NCc3nccnc3N(C)S(C)(=O)=O)n2)cc1 is reported as 13% (binding; competition with immobilised ligand; 1 µM).
O=C(Nc1cnn2ccc(N3CCC[C@@H]3c3cc(F)ccc3F)nc12)N1CC[C@H](O)C1 has an inhibition of 100% (enzyme activity; inhibitor; FRET; 1 µM).
With CCOCCn1cc(C(=O)Nc2ccc(-n3nc(-c4cccnc4)cc3C(F)(F)F)cn2)ccc1=O the remaining binding was 100% (cell-free assay; competition with immobilised ligand; 1 µM).
O=C(Nc1cccc(C(=O)Nc2ccc3[nH]ncc3c2)c1)Nc1ccccc1F has an inhibition of 42.7% (enzyme activity; inhibitor; FRET; 1 µM).
The remaining binding of CC(=O)N1CCC(c2ccc(C(=O)NC(=N)N)cc2C(F)(F)F)CC1 is reported as 100% (cell-free assay; competition with immobilised ligand; 1 µM).
The remaining signal of C[C@@H]1CCN(C(=O)CC#N)C[C@@H]1N(C)c1ncnc2[nH]ccc12 is reported as 94.1% (cell-free assay; 0.5 µM).
For C[C@@H]1CN(c2cc(-c3n[nH]c4ccc(OC5(C)CC5)cc34)ncn2)C[C@H](C)O1, the remaining binding was 73% (cell-free assay; competition with immobilised ligand; 0.1 µM).
FC(F)(F)Oc1cccc(-c2cnc3ccc(-c4ccncc4)nn23)c1 gave an activity vs control of 16% (enzyme activity; inhibitor; radiometric; 1 µM).
The inhibition of O=C(Nc1cccc(F)c1)Nc1cccc(C(=O)Nc2ccc3[nH]ncc3c2)c1 is reported as 51.3% (enzyme activity; inhibitor; FRET; 1 µM).
The remaining activity of Cc1sc(C(=O)NC2COC2)cc1-n1cc(NC(=O)Nc2c(F)cccc2Cl)cn1 is reported as 81% (enzyme activity; inhibitor; 10 µM).
O=C(Nc1ccc2[nH]ncc2c1)c1cccc(NC(=O)c2cc(C(F)(F)F)ccc2F)c1 gave an inhibition of 34% (enzyme activity; inhibitor; FRET; 1 µM).
The remaining activity of Cc1[nH]c(/C=C2\C(=O)Nc3ccc(F)cc32)c(C)c1C(=O)N[C@H]1CCN(C(=O)N(C)C)C1 is reported as 34% (enzyme activity; inhibitor; 0.1 µM).
COc1cc(Nc2cnc(C#N)c(O[C@H](C)CN(C)C)n2)ncc1-c1cnn(C)c1 gave a remaining activity of 28% (enzyme activity; inhibitor; radiometric; 10 µM).
The remaining binding of COc1cc(-c2cn(C3CCc4ccccc4N(CC(F)(F)F)C3=O)nn2)ccc1-n1ccc(C)n1 (stereo not drawn) is reported as 63% (cell-free assay; competition with immobilised ligand; 1 µM).
The remaining activity of CC(C)(C)c1nc2c(s1)c1nc(N)ncc1c1ccc(NS(=O)(=O)c3c(F)cccc3F)c(F)c12 is reported as 54% (enzyme activity; inhibitor; radiometric; 1 µM).
O=C(Nc1cccc(Cl)c1)Nc1cccc(C(=O)Nc2ccc3[nH]ncc3c2)c1 has an inhibition of 47.4% (enzyme activity; inhibitor; FRET; 1 µM).
With Nc1cnc(N2CCc3cc(S(=O)(=O)Nc4c(F)cc(Cl)cc4F)cc(N4CCCC4=O)c32)nc1 the remaining binding was 100% (cell-free assay; competition with immobilised ligand; 1 µM).
